In series [1] the test system is Mus musculus. The series can be described thus: Antiinflammatory activity in A/J mouse assessed as inhibition of LPS-induced airway elastance provoked by methacholine at 100 umol/kg, po administered 1 hr prior to LPS-challenge measured after 18 hrs relative to vehicle-treated control. Format: functional.
The test system of series [2] is Mus musculus. Nature of the series: Antiinflammatory activity in A/J mouse assessed as inhibition of LPS-induced airway resistance provoked by methacholine at 100 umol/kg, po administered 1 hr prior to LPS-challenge measured after 18 hrs relative to vehicle-treated control. Format: functional.
For series [3], the system named is Mus musculus. Nature of the series: Antiinflammatory activity in A/J mouse assessed as inhibition of neutrophil accumulation in bronchoalveolar space at 100 umol/kg, po administered 1 hr prior to LPS-challenge measured after 18 hrs relative to vehicle-treated control. The settings on record: Lung. It is filed as functional.
Series [4] concerns Mus musculus. The series can be described thus: Antiinflammatory activity in A/J mouse assessed as inhibition of leukocyte accumulation in bronchoalveolar space at 100 umol/kg, po administered 1 hr prior to LPS-challenge measured after 18 hrs relative to vehicle-treated control. Conditions: Lung. It is filed as functional.
The subject of series [5] is Mus musculus. The series can be described thus: Antiinflammatory activity in A/J mouse lung assessed as inhibition of LPS-induced IL6 production at 100 umol/kg, po administered 1 hr prior to LPS-challenge measured after 18 hrs relative to vehicle-treated control. It is filed as functional.
The subject of series [6] is Mus musculus. Nature of the series: Antiinflammatory activity in A/J mouse lung assessed as inhibition of LPS-induced TNFalpha production at 100 umol/kg, po administered 1 hr prior to LPS-challenge measured after 18 hrs relative to vehicle-treated control. Format: functional.
The subject of series [7] is PBMC. Nature of the series: Antiinflammatory activity in human PBMC assessed as inhibition of LPS-induced TNFalpha production after 24 hrs by ELISA. It is filed as functional, cell-based.
For series [8], the system named is PBMC. Nature of the series: Antiinflammatory activity in human PBMC assessed as inhibition of LPS-induced TNFalpha production at 10 uM after 24 hrs by ELISA relative to control. Format: functional.
Series [9] is described as follows: Inhibition of PDE6 at 10 uM.
For series [10], the species on record is Bos taurus. The series can be described thus: Inhibition of bovine PDE5 using […] as substrate at 10 uM.
The nature of series [11]: Inhibition of bovine PDE3 using [3H]cAMP as substrate. Also on record: species or system Bos taurus.
For series [12], the target named is T1, cGMP-dependent 3',5'-cyclic phosphodiesterase (Homo sapiens, UniProt O00408). Nature of the series: Inhibition of human PDE2 using [3H]cAMP as substrate.
For series [13], the species on record is Bos taurus. Nature of the series: Inhibition of bovine PDE1 using [3H]cAMP as substrate at 10 uM.
Series [14] can be described thus: Inhibition of bovine PDE4 using [3H]cAMP as substrate. Also on record: species or system Bos taurus.
For series [15], the species on record is Bos taurus. The series can be described thus: Inhibition of bovine PDE4 using [3H]cAMP as substrate at 10 uM. The method, boiled down: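 Enzyme was PDE4 isolated from the media layer of bovine aorta, run in the two-step activity assay at 1 μM cAMP.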
For series [16], the system named is Mus musculus. The series can be described thus: Antiinflammatory activity in A/J mouse assessed as inhibition of LPS-induced airway elastance provoked by methacholine at 45 umol/kg, po administered 1 hr prior to LPS-challenge measured after 18 hrs relative to vehicle-treated control. It is filed as functional.
In series [17] the test system is Mus musculus. Nature of the series: Antiinflammatory activity in A/J mouse assessed as inhibition of LPS-induced airway resistance provoked by methacholine at 45 umol/kg, po administered 1 hr prior to LPS-challenge measured after 18 hrs relative to vehicle-treated control. Format: functional.
The subject of series [18] is Mus musculus. The series can be described thus: Antiinflammatory activity in A/J mouse assessed as inhibition of eosinophils accumulation in bronchoalveolar space at 45 umol/kg, po administered 1 hr prior to LPS-challenge measured after 18 hrs relative to vehicle-treated control. Format: functional, organism-based. Conditions: Lung.
In series [19] the test system is Mus musculus. The series can be described thus: Antiinflammatory activity in A/J mouse assessed as inhibition of mononuclear cell accumulation in bronchoalveolar space at 45 umol/kg, po administered 1 hr prior to LPS-challenge measured after 18 hrs relative to vehicle-treated control. It is filed as functional, organism-based. Conditions: Lung.
Series [20] relates to Mus musculus. Nature of the series: Antiinflammatory activity in A/J mouse assessed as inhibition of neutrophil accumulation in bronchoalveolar space at 45 umol/kg, po administered 1 hr prior to LPS-challenge measured after 18 hrs relative to vehicle-treated control. It is filed as functional. The settings on record: Lung.
Series [21] deals with Mus musculus. Nature of the series: Antiinflammatory activity in A/J mouse assessed as inhibition of leukocyte accumulation in bronchoalveolar space at 45 umol/kg, po administered 1 hr prior to LPS-challenge measured after 18 hrs relative to vehicle-treated control. Format: functional. Conditions: Lung.
Series [22] has as its system Mus musculus. Nature of the series: Antiinflammatory activity in A/J mouse lung assessed as inhibition of LPS-induced IL6 production at 45 umol/kg, po administered 1 hr prior to LPS-challenge measured after 18 hrs relative to vehicle-treated control. It is filed as functional.
Series [23] concerns Mus musculus. The series can be described thus: Antiinflammatory activity in A/J mouse lung assessed as inhibition of LPS-induced TNFalpha production at 45 umol/kg, po administered 1 hr prior to LPS-challenge measured after 18 hrs relative to vehicle-treated control. Format: functional.
For series [24], the system named is Mus musculus. The series can be described thus: Proemetic activity in A/J mouse assessed as reversal of xylazine/katamine-induced anesthesia at 1 to 50 umol/kg, sc administered 30 mins prior xylazine/ketamine-administration. Format: ADME, organism-based. The settings on record: in vivo, 0.5 h.
Series [25] can be described thus: Inhibition of bovine PDE5 using […] as substrate. Also on record: species or system Bos taurus.
For series [26], the target named is T1, cGMP-dependent 3',5'-cyclic phosphodiesterase. The series can be described thus: Inhibition of human PDE2 using [3H]cAMP as substrate at 10 uM.
Series [27] has as its target 3',5'-cyclic-AMP phosphodiesterase 4D (Homo sapiens, UniProt Q08499). Nature of the series: Inhibition of human recombinant PDE4D.
For series [28], the system named is Mus musculus. The series can be described thus: Proemetic activity in A/J mouse assessed as reversal of xylazine/katamine-induced anesthesia at 30 to 200 umol/kg, sc administered 30 mins prior xylazine/ketamine-administration. It is filed as ADME, organism-based. Conditions: in vivo, 0.5 h.
Series [29] has as its target 3',5'-cyclic-AMP phosphodiesterase 4C (Homo sapiens, UniProt Q08493). Nature of the series: Inhibition of human recombinant PDE4C.
Series [30] addresses 3',5'-cyclic-AMP phosphodiesterase 4B (Homo sapiens, UniProt Q07343). The series can be described thus: Inhibition of human recombinant PDE4B.
Series [31] has as its target 3',5'-cyclic-AMP phosphodiesterase 4A (Homo sapiens, UniProt P27815). Nature of the series: Inhibition of human recombinant PDE4A.

Activity calls are given as the source filed them. The calls are words filed in the database; no cut-off is given here.

T1 sequence (O00408 whole entry): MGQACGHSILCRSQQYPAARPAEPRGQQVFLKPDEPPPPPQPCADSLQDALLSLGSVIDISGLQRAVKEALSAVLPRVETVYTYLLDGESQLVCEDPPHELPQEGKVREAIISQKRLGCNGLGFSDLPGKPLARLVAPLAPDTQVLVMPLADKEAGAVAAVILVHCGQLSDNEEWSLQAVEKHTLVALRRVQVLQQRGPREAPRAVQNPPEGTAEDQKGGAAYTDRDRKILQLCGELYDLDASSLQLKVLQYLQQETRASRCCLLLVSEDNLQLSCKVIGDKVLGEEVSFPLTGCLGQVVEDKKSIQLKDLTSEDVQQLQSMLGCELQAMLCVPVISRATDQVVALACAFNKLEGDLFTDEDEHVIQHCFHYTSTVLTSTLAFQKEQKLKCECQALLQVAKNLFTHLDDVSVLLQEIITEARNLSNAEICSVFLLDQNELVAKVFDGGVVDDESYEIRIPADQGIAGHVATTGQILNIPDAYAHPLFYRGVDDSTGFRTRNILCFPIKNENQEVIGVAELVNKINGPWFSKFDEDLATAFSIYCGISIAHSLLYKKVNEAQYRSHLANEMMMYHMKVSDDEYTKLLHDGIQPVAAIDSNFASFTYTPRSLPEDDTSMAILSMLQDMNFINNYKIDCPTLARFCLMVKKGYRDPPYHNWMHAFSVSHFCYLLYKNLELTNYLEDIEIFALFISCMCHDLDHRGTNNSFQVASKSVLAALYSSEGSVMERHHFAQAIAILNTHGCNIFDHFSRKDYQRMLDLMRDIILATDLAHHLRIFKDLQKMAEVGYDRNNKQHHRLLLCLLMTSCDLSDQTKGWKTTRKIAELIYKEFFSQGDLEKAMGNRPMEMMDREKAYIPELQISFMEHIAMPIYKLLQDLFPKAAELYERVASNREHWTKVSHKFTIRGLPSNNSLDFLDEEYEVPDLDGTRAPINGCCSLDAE
3',5'-cyclic-AMP phosphodiesterase 4A, sequence (P27815 whole entry): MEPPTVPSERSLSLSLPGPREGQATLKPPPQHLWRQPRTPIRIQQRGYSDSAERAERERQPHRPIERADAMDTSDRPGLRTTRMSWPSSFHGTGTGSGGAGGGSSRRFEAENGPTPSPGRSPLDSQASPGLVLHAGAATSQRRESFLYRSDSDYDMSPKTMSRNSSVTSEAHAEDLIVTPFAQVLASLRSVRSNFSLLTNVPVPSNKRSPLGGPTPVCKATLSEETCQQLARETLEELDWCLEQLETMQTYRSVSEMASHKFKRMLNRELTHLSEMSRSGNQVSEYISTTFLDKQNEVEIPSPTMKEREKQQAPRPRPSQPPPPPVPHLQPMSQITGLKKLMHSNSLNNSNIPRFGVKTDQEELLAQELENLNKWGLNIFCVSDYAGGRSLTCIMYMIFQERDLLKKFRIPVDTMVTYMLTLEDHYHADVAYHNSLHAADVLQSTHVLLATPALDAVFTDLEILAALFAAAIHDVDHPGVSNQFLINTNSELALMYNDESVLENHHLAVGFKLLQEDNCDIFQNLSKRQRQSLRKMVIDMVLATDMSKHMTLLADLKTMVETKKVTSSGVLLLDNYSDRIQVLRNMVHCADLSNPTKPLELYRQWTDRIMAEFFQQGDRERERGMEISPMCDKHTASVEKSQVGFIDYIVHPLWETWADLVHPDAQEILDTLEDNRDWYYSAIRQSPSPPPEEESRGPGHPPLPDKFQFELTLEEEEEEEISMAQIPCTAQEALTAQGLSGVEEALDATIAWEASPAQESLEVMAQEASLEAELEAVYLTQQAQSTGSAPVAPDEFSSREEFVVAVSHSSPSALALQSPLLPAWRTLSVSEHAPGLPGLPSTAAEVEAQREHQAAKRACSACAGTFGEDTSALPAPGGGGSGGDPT
3',5'-cyclic-AMP phosphodiesterase 4C, sequence (Q08493 whole entry): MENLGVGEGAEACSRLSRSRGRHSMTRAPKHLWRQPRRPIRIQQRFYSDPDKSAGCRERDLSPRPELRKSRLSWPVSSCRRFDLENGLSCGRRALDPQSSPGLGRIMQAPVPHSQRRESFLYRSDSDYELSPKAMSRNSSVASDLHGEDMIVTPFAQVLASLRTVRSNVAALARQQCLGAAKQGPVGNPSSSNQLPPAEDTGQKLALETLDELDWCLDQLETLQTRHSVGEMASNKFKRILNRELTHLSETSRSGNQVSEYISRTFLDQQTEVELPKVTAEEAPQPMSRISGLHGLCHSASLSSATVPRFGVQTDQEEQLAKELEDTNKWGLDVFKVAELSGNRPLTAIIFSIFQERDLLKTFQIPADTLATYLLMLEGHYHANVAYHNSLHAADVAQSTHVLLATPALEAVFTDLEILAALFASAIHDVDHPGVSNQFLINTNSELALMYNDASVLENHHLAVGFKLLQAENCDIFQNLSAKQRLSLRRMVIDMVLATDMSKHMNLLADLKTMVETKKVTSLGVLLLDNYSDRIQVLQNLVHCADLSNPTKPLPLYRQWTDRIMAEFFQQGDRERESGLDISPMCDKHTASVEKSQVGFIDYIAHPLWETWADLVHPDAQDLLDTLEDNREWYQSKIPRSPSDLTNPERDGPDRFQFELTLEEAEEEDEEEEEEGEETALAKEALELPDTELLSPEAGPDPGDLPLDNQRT
3',5'-cyclic-AMP phosphodiesterase 4B, sequence (Q07343 whole entry): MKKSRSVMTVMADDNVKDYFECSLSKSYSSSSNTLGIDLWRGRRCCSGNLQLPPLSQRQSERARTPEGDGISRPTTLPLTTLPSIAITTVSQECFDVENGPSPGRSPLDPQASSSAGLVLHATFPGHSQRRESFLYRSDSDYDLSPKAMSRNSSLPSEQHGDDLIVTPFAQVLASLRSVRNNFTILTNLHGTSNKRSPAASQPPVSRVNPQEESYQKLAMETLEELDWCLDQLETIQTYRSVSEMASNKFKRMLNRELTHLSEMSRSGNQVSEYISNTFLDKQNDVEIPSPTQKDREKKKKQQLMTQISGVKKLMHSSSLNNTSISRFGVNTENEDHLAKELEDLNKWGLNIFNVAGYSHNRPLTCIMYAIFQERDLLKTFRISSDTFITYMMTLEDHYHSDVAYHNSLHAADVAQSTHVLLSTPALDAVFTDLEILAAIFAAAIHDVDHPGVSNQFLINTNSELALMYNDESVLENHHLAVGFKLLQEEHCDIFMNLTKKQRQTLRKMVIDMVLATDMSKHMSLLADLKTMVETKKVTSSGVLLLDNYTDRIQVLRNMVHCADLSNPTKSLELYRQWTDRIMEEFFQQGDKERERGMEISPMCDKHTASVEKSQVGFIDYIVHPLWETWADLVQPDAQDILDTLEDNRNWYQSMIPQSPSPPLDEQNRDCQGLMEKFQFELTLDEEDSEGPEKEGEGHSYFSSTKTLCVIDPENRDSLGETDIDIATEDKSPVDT
3',5'-cyclic-AMP phosphodiesterase 4D, sequence (Q08499 whole entry): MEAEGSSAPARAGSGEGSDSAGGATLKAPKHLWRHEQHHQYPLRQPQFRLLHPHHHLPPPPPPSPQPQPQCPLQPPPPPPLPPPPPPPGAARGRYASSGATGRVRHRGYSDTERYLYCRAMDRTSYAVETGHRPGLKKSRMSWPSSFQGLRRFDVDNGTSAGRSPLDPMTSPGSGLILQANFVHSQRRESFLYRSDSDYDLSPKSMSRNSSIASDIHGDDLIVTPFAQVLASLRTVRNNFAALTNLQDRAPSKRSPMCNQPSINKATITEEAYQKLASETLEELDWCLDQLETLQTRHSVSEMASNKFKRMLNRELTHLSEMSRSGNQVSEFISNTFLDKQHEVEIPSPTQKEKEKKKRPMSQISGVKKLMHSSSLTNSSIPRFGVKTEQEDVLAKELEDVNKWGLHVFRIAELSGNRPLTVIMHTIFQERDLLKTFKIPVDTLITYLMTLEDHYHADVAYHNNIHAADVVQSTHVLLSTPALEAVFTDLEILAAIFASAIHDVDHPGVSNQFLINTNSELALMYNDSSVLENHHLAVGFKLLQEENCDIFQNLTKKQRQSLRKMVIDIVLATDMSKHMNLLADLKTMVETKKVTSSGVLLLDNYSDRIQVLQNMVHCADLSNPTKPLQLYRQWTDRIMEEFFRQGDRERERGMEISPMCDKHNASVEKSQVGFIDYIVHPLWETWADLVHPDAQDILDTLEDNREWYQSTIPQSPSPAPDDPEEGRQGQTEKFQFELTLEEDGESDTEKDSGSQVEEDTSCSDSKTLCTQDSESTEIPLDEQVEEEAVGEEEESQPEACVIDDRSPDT

Take `COc1ccc(/C=N/N(C)C(=O)c2ccccc2OC)cc1OC`: the inhibition in vivo at 100 µmol/kg in the series on Mus musculus [1] was determined as 59%; with Mus musculus [2], 61%; in the series on Mus musculus [3], 53%; in the series on Mus musculus [4], 52%; with Mus musculus [5], 99%; in the series with Mus musculus [6], 100%. For the same molecule, in the series with PBMC [7], the EC50 is 1.59 µM. The inhibition at 10 µM in the series with PBMC [8] came to 80%. In addition, the inhibition was found to be 11% in series [9], 13.9% in the series listed under Bos taurus [10], 11% in the series filed under Bos taurus [13] and 97.8% in the series filed under Bos taurus [15]. Further, the figures for the IC50 in series [11], in [12] and in series [14] were 6.2 µM, 16.8 µM and 0.21 µM, respectively.
Take `COc1ccc(C2CNC(=O)C2)cc1OC1CCCC1` (stereo unspecified) [ROLIPRAM]: the inhibition in vivo at 45 µmol/kg in the series with Mus musculus [16] was 96%; in the series with Mus musculus [17], 95%; with Mus musculus [20] it was 70%; with Mus musculus [21], 70%; in the series on Mus musculus [22], 54%; in the series with Mus musculus [23] it was 69%. Moreover, the inhibition result in the series on Mus musculus [18] and in the series with Mus musculus [19] was “Active” each time. Further, in the series with PBMC [7], the EC50 is 0.13 µM. Also, in the series on Mus musculus [24], the Activity entry is on record as “Toxic”. Further, in [14], the IC50 worked out at 0.8 µM.
As to `COc1ccc(C(=O)N(C)/N=C/c2ccc(OC)c(OC)c2)cc1`, the inhibition in vivo at 100 µmol/kg amounted to 62% in the series on Mus musculus [1]; 61% in the series with Mus musculus [2]; 68% in the series on Mus musculus [3]; 81% with Mus musculus [4]; 45% in the series with Mus musculus [5]; 51% in the series on Mus musculus [6]. In addition, in the series on PBMC [7], the EC50 amounted to 1.45 µM. The inhibition at 10 µM in the series on PBMC [8] stood at 84%. Also, the inhibition in series [9] was determined as 35.2%; in [26], 35.5%; in the series listed under Bos taurus [13], 25.1%; in the series listed under Bos taurus [15] it was 98.3%. In addition, the IC50 in series [25] came to 0.15 µM; in [11], 6.7 µM; in series [27], 0.074 µM; in [29], 0.505 µM; in series [30], 0.053 µM; in series [31] it was 0.159 µM. In [14], this molecule registered an IC50 of 0.105 µM. In the series with Mus musculus [28], the Activity result is on record as “Non-toxic”.

Values taken from ChEMBL document CHEMBL2169806, “Design, synthesis, and pharmacological evaluation of N-acylhydrazones and novel conformationally constrained compounds as selective and potent orally active phosphodiesterase-4 inhibitors” (J Med Chem, 2012).
